# Screens from PubChem BioAssay.
# E-sel inducer: E-selectin induction in HUVECs, primary screen, imaging, HUVEC, immunofluorescence imaging, single point | P16581 | activation, % at 7.58 µM | normalized: neutral wells 0, TNF-alpha wells 100 | hit rate 0.37% among 260,000;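 active = mean E-selectin-positive cell signal at least 10% of the positive control, reached in at least 60% of replicates, without over 20% cell loss; inconclusive = no rule given, readout overlaps actives, possibly toxicity-flagged; inactive = the rest, including those meeting only one limit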
#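 System: HUVEC / Compound: single concentration / Signal: immunofluorescence imaging / Read-out: percent E-selectin-positive cells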
# C2C12 statin: suppressors of statin myotoxicity in C2C12 myotubes, primary screen, cell-based, single point, plate reader; C2C12 myotubes + simvastatin, ATP luminescence, 48 h; scaled: DMSO 0, geranylgeraniol control 100; rescue of ATP level, % at 7.49 µM; hit rate 0.78% among 330,000;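 active = mean ATP rescue above about 67%, or every replicate alone reaching that limit, limit read from the data, passing the limit was not always enough; inconclusive = no clear call, values can overlap the other calls; inactive = mean under the limit and some replicate under it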;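 also: myotubes were challenged with 10 µM simvastatin during compound exposure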
# Ecoli rRNA inh: reduced GFP signal of wild-type E. coli, primary screen, bacterial rRNA inhibitor project, GFP/RFP fluorescence, OD600, single point | GFP signal change (wild-type ribosome), % (concentration not given with the values) | hit rate 1.6% among 350,000 | E. coli WT GFP vs humanized-ribosome RFP mutants, 24 h; stronger effect = lower value; DMSO median 0, no signal -100 | AID 720706, 2013;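 active = significant combined selectivity score with lowered wild-type GFP, culture density cut under 30%, mutant RFP and density less affected; inactive = any of these conditions unmet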
# FGF22 binding: binders of human FGF22 protein, primary screen, FGF22 synaptogenesis inhibitor project, biophysical, thermal shift, single point; Fibroblast growth factor 22 (Homo sapiens), Q9HCT0; recombinant FGF22 thermal shift, SYPRO orange fluorescence; percent of sucrose octasulfate shift, DMSO zero; activity (Tm shift, normalised), % at 9.99 µM; hit rate 1.5% among 340,000; AID 651658, 2012;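 active = mean Tm shift, scaled 0 neutral to 100 positive control, at about 1.3% or above, every replicate too, limit read from the data; inconclusive = no clear call, values can overlap the other calls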
# Target sequence (Q9HCT0 whole entry, looked up): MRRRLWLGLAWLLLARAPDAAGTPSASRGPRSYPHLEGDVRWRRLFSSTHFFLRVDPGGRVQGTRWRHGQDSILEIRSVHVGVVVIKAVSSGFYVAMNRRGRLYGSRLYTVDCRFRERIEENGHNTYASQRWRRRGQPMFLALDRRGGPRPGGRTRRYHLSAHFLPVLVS
# SIRT5 inh: SIRT5 desuccinylase inhibitors, primary screen, biochemical, fluorescence imaging, single point, set 5 | Purified SirT5, succinyl-peptide AMC, trypsin-coupled fluorescence | hit rate 1.1% among 330,000 | NAD-dependent protein deacylase sirtuin-5, mitochondrial (Homo sapiens), Q9NXA8 | inhibition, % at 15 µM; in the data active = inhibition above about 15%; inconclusive = no clear call, values can overlap the other calls
# Target sequence (Q9NXA8 whole entry, looked up): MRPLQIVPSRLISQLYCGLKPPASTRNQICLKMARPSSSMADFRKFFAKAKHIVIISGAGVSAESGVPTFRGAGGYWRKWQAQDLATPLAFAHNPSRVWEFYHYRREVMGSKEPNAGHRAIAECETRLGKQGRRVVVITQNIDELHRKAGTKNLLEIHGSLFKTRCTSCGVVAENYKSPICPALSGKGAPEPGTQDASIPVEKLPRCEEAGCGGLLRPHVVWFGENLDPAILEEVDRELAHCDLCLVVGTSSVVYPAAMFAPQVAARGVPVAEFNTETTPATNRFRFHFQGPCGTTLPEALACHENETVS
# FN deposition inh: inhibitors of fibronectin matrix deposition, primary screen, AH1F cells, Alexa488-fibronectin fluorescence, plate reader. AID 743247, 2014. inhibition, % at 12.6 µM. AH1F fibroblasts, overnight. hit rate 0.086% among 350,000;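 active = mean inhibition across replicates of 30% or more, regardless of how many single replicates reach that level; inconclusive = mean under 30% yet at least half of replicates reach 30%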;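 also: positive control wells lacked labelled fibronectin entirely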
#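 Material: AH1F fibroblasts assembling fluorescent fibronectin matrix; amount: 10000 AH1F cells/well; medium: DMEM, 2% serum; reagent: Alexa488-fibronectin, 24 nM final in well; dosing: single compound dose, delivered by pin transfer; incubation: 1 h adhesion, overnight exposure; detection: fluorescence after three HBSS washes, excitation 485 nm, emission 525 nm; measure: fibronectin deposition inhibition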
# Active calls of the source: *; ? = inconclusive; · = no result given; ! = not active in a repeat. Sampled rows, rich in hits. Any-hit rate of the full collection: about 4%.
SMILES,E-sel inducer,C2C12 statin,Ecoli rRNA inh,FGF22 binding,SIRT5 inh,FN deposition inh
CCCC#Cc1ccc([C@H]2[C@H](CO)N3C(=O)CN(C(=O)c4ccncc4)C[C@@H]23)cc1,0,·,5,·,2,·
Cc1cc(C(=O)CSc2nnnn2-c2ccccc2)c(C)n1CCc1ccccc1,·,107*,·,·,·,-10
c1ccc(-c2cn(-c3ccccc3)c3[n+]2CCS3)cc1,3,-24,-10,0,-5,-69
COc1ccc(-c2[nH]ncc2[C@@H]2C[C@H]3CN(Cc4ccccc4C)C(=O)[C@]34CCCN24)cc1,0,·,-22,43*,2,-7
CC(=O)N1CCN(c2ccc(NC(=O)/C=C/c3ccccc3)cc2)CC1,·,·,0,44*,0,3
N#CC(c1ccc(Cl)cc1)c1ccc(Cl)nn1 (stereo not given),·,106*,·,·,·,·
O=C(Nc1ccccc1F)N1CCCCN2[C@H](CO)[C@H](c3ccc(-c4cccnc4)cc3)[C@@H]2C1,0,·,0,0,-1,·
C[C@@H]1CN([C@@H](C)CO)C(=O)c2cccc(NC(=O)c3ccc(-c4nccs4)cc3)c2O[C@H]1CN(C)C(=O)Nc1ccc(C(F)(F)F)cc1,0,-20,-5,0,10,2
CCC(=O)N(C)C[C@@H]1Oc2cc(C#Cc3ccccn3)ccc2S(=O)(=O)N([C@H](C)CO)C[C@@H]1C,0,-9,-1,0,-2,-8
CCOCC(=O)Nc1cc(C(=O)NCCc2ccccc2)ccc1Cl,·,0,2,11*,-2,-6
O=C(Cc1ccc([N+](=O)[O-])cc1)c1ccccc1,-4,·,-7,0,-5,9
C[C@@H]1CCCCO[C@@H](CN(C)S(=O)(=O)c2ccc(F)cc2)[C@H](C)CN([C@H](C)CO)C(=O)c2cc(NS(=O)(=O)c3ccc(Cl)cc3)ccc2O1,0,·,5,·,17*,-2
Cc1ccc(S(=O)(=O)Nc2cccnc2)c(C)c1C,·,-2,13,0,15*,-12
C[C@@H]1CCCCO[C@@H](CN(C)Cc2ccc(C(F)(F)F)cc2)[C@@H](C)CN([C@@H](C)CO)C(=O)c2cc(NC(=O)CCC(F)(F)F)ccc2O1,0,83*,5,0,8,·
COC(=O)c1sccc1NC(=O)CC1C(=O)NCCN1C(=O)Nc1cc(Cl)ccc1OC (stereo not given),0,·,-22*,0,0,-10
C=CCOc1ccc(C2C(C(=O)c3ccco3)=C(O)C(=O)N2Cc2cccnc2)cc1 (stereo not given),·,·,·,·,·,6
CCCN(C)C[C@H]1Oc2cc(-c3ccc(C)cc3)ccc2S(=O)(=O)N([C@H](C)CO)C[C@@H]1C,0,-24,-1,0,-2,-10
Cc1noc(NS(=O)(=O)c2ccc(NC(=O)c3ccc(OC(C)C)cc3)cc2)c1C,·,·,-31*,1,-3,-5
COc1ccc(C2CC(=O)C(C=NCCCN3CCOCC3)=C(O)C2)cc1 (stereo not given),·,8,·,·,·,1
Cc1nc(SCC(=O)NCCc2ccc(Cl)cc2)nc(C)c1C,·,12,-28*,0,-2,·
CC(C)NC(=O)N1[C@H](CO)[C@@H](c2ccc(-c3ccc(F)cc3)cc2)[C@@H]1C#N,0,?,-4,0,-4,0
C[C@@]12CCC3[C@@](CCC4[C@@]3(C)CCC[C@@]4(C)C(=O)O)(CC1=O)C2 (stereo not given in full),0,-7,-40,0,-2,-2
COC(=O)C1=C(C)NC(C)=C(C(=O)OC)C1c1ccc(C)o1,·,·,·,0,5,6
CC(C)CC#Cc1ccc2c(c1)O[C@@H](CN(C)C(=O)NC(C)C)[C@@H](C)CN([C@@H](C)CO)S2(=O)=O,0,2,-2,-1,7,·
Cc1ccc(-c2csc(NCCn3c(-c4ccncc4)nc4ccccc43)n2)cc1,0,23,-21*,0,-1,-4
SMILES,E-sel inducer,C2C12 statin,Ecoli rRNA inh,FGF22 binding,SIRT5 inh,FN deposition inh
O=C1C(=C(I)I)c2ccccc2-c2ccccc21,1,·,-46,0,-3,55*
Cc1ncc(CO)c(/C=N/NC(=S)Nc2ccc(Cl)c(Cl)c2)c1O,·,·,-54,1.5*,0,2
COC(=O)c1cc2c(c3c4cc(F)ccc4n(S(=O)(=O)c4cccc(C)c4)c13)C(=O)N(Cc1ccccc1OC)C2,0,·,4,0,·,2
O=C(Nc1ccc2c(c1)OCO2)c1cc(-c2ccncc2)nc2ccccc12,·,-22,-22*,0,5,·
CC=Cc1ccc2n(c1=O)C[C@H]1[C@H](CO)[C@@H](C(=O)NC3CCC3)[C@@H]2N1C(=O)c1cnccn1 (mixture of isomers),0,·,-1,·,2,·
CCCC(=O)Nc1ccc(Cl)c(NC(=O)c2ccco2)c1,·,4,·,·,·,·
COc1cc(C)ccc1OCCCOc1cc(C)ccc1Cl,·,156*,·,·,·,·
COCC(=O)N(C)C[C@@H]1Oc2ncc(-c3ccccc3OC)cc2C(=O)N([C@H](C)CO)C[C@H]1C,0,-25,0,0,3,1
COCCn1c(N)c(C(=O)Nc2sc3c(c2C(=O)OC)CCCC3)c2nc3ccccc3nc21,·,99*,·,·,·,·
CCN(CC)S(=O)(=O)c1cc(NC(=O)c2n[nH]c(=O)c3ccccc23)ccc1C,·,-13,4,1,-3,·
